{"source": "ChEMBL document CHEMBL2150886", "about": "“Synthesis of [3β-acetoxy-urs-12-en-28-oyl]-1-monoglyceride and investigation on its anti tumor effects against BGC-823” (Bioorg Med Chem, 2011)", "key": {"BGC-823 [1]": {"tested_on": "BGC-823", "experiment": "Induction of apoptosis in human BGC823 cells assessed as early apoptotic cell population at 10 uM by annexinV/propidium iodide staining (reference value: 1.9%)", "format": "functional"}, "BGC-823 [2]": {"tested_on": "BGC-823", "experiment": "Cell cycle arrest in human BGC823 cells assessed as accumulation of cells at subG0/G1 phase at 40 uM incubated for 24 to 72 hrs by propidium iodide staining based flow cytometry (Rvb= 0.66%)", "format": "functional"}, "BGC-823 [3]": {"tested_on": "BGC-823", "experiment": "Cell cycle arrest in human BGC823 cells assessed as accumulation of cells at subG0/G1 phase at 20 uM incubated for 48 hrs by propidium iodide staining based flow cytometry (Rvb= 0.66%)", "format": "functional", "in_short": "(§1)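 BGC-823 cells were exposed to 20 µM for 24, 48 or 72 h, or to 10, 20 or 40 µM for 48 h. About 10⁶ cells were harvested and stained with propidium iodide using a cell cycle kit, then analysed by flow cytometry. Percentages were read for sub-G0/G1, G0/G1, S and G2/M. Each experiment was run at least three times; mean ± SD.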"}, "HepG2": {"tested_on": "HepG2", "experiment": "Cytotoxicity against human HepG2 cells incubated for 48 hrs by MTT assay", "format": "functional, cell-based", "details": "HepG2, 48 h", "in_short": "(§2)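 Cells were grown in RPMI-1640 with 10% heat-inactivated FCS at 37 °C under 5% CO₂, seeded at 5 × 10³ per well and left 24 h. Compounds in DMSO were diluted in medium to 0.5% final DMSO; controls received 0.5% DMSO. Exposure was 24–72 h, followed by MTT for 4 h, formazan dissolved in DMSO, and A570. Six wells per sample; IC₅₀ taken at 50% inhibition; ≥3 repeats.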"}, "BGC-823 [4]": {"tested_on": "BGC-823", "experiment": "Induction of apoptosis in human BGC823 cells assessed as late apoptotic cell population at 30 uM by annexinV/propidium iodide staining (reference value: 2.1%)", "format": "functional"}, "BGC-823 [5]": {"tested_on": "BGC-823", "experiment": "Cell cycle arrest in human BGC823 cells assessed as accumulation of cells at subG0/G1 phase at 20 uM incubated for 24 hrs by propidium iodide staining based flow cytometry (Rvb= 0.66%)", "format": "functional", "in_short": "as §1"}, "BGC-823 [6]": {"tested_on": "BGC-823", "experiment": "Cell cycle arrest in human BGC823 cells assessed as accumulation of cells at subG0/G1 phase incubated for 24 to 72 hrs by propidium iodide staining based flow cytometry", "format": "functional", "in_short": "as §1"}, "BGC-823 [7]": {"tested_on": "BGC-823", "experiment": "Reduction in survivin protein expression in human BGC823 cells at 40 uM incubated for 48 hrs by Western blotting", "format": "functional", "in_short": "(§3)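 BGC-823 cells were treated with 10, 20 or 40 µM for 48 h, detached with trypsin/EDTA, and more than 10⁶ cells were lysed. Protein was quantified by Bradford, and 150–200 µg per lane was run on 12.5% SDS-PAGE and transferred to PVDF. Antibodies: Survivin 1:1000, Bcl-2 1:200, β-actin 1:1000; HRP secondary 1 h; ECL detection. Expression was quantified relative to control.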"}, "Mus musculus [8]": {"tested_on": "Mus musculus", "experiment": "Toxicity in human BGC823 cells xenografted nude mouse assessed as body weight changes at 30 mg/kg, iv treated 5 times on day 1, 4, 7, 10 and day 13 post tumor implant (reference value: 20.21 +/- 1.83 grams)", "format": "organism-based, BGC-823", "set-up": "dose 30 mg/kg, route intravenous", "details": "in vivo", "in_short": "(§4)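 Nude mice (male, 5 weeks, 18–22 g) carried subcutaneous BGC-823 xenografts from 1 × 10⁷ cells. Dosing started at about 200 mm³ tumour volume, with eight mice per group. Each dose was 0.2 mL given iv; the saline control received 0.9% saline. Body weight was recorded on days 1, 4, 7, 10, 13 and 16 of treatment and reported as mean ± SD, n = 8.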"}, "Mus musculus [9]": {"tested_on": "Mus musculus", "experiment": "Toxicity in human BGC823 cells xenografted nude mouse assessed as body weight changes at 30 mg/kg, iv treated on day 1 post tumor implant (reference value: 19.69 +/- 1.21 grams)", "format": "organism-based, BGC-823", "set-up": "dose 30 mg/kg, route intravenous", "details": "in vivo", "in_short": "as §4"}, "BGC-823 [10]": {"tested_on": "BGC-823", "experiment": "Induction of apoptosis in human BGC823 cells assessed as increase in caspase 3 activity at 10 to 20 uM incubated for 48 hrs", "format": "functional, cell-based", "in_short": "(§5)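 BGC-823 cells were exposed to 0, 10 or 20 µM for 48 h, detached with trypsin/EDTA and washed in cold PBS. About 10⁶ cells were lysed, and the lysate was incubated 1 h with Ac-DEVD-pNA, with cleavage read at 405 nm. Activity was normalised to Bradford protein and expressed relative to the untreated control. Mean ± SD of three independent experiments.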"}, "[11]": {"experiment": "Cytotoxicity against human GES-1 cells incubated for 48 hrs by MTT assay", "format": "cell-based", "details": "GES1, 48 h", "in_short": "as §2"}, "BGC-823 [12]": {"tested_on": "BGC-823", "experiment": "Induction of apoptosis in human BGC823 cells assessed as necrotic damaged cell population at 20 uM by annexinV/propidium iodide staining (reference value: 0.5%", "format": "functional"}, "Mus musculus [13]": {"tested_on": "Mus musculus", "experiment": "Toxicity in human BGC823 cells xenografted nude mouse assessed as body weight changes at 30 mg/kg, iv treated 5 times on day 1, 4, 7, 10, 13 and day 16 post tumor implant (reference value: 20.12 +/- 1.52 grams)", "format": "organism-based, BGC-823", "set-up": "dose 30 mg/kg, route intravenous", "details": "in vivo", "in_short": "as §4"}, "BGC-823 [14]": {"tested_on": "BGC-823", "experiment": "Induction of apoptosis in human BGC823 cells assessed as late apoptotic cell population at 20 uM by annexinV/propidium iodide staining (reference value: 2.1%)", "format": "functional"}, "BGC-823 [15]": {"tested_on": "BGC-823", "experiment": "Induction of apoptosis in human BGC823 cells assessed as induction of DNA fragmentation at 10 to 40 uM incubated for 48 hrs by alkaline comet assay", "format": "functional, cell-based", "in_short": "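Alkaline comet assay on about 10⁵ BGC-823 cells after 48 h at 37 °C with 10, 20 or 40 µM. Cells with diffuse fan-like tails and small heads were scored as apoptotic; large defined heads with minimal DNA diffusion were scored as normal.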"}, "BGC-823 [16]": {"tested_on": "BGC-823", "experiment": "Induction of apoptosis in human BGC823 cells assessed as necrotic damaged cell population at 10 uM by annexinV/propidium iodide staining (reference value: 0.5%", "format": "functional"}, "BGC-823 [17]": {"tested_on": "BGC-823", "experiment": "Induction of apoptosis in human BGC823 cells assessed as necrotic damaged cell population at 30 uM by annexinV/propidium iodide staining (reference value: 0.5%", "format": "functional"}, "Mus musculus [18]": {"tested_on": "Mus musculus", "experiment": "Toxicity in human BGC823 cells xenografted nude mouse assessed as body weight changes at 30 mg/kg, iv treated 4 times on day 1, 4, 7 and 10 post tumor implant (reference value: 20.54 +/- 1.45 grams)", "format": "organism-based, BGC-823", "set-up": "dose 30 mg/kg, route intravenous", "details": "in vivo", "in_short": "as §4"}, "BGC-823 [19]": {"tested_on": "BGC-823", "experiment": "Reduction in survivin protein expression in human BGC823 cells at 10 uM incubated for 48 hrs by Western blotting", "format": "functional", "in_short": "as §3"}, "BGC-823 [20]": {"tested_on": "BGC-823", "experiment": "Cell cycle arrest in human BGC823 cells assessed as accumulation of cells at subG0/G1 phase at 20 uM incubated for 72 hrs by propidium iodide staining based flow cytometry (Rvb= 0.66%)", "format": "functional", "in_short": "as §1"}, "BGC-823 [21]": {"tested_on": "BGC-823", "experiment": "Induction of apoptosis in human BGC823 cells assessed as increase in caspase 3 activity at 10 uM incubated for 48 hrs relative to untreated control", "format": "functional", "in_short": "as §5"}, "Mus musculus [22]": {"tested_on": "Mus musculus", "experiment": "Toxicity in human BGC823 cells xenografted nude mouse assessed as body weight changes at 6 mg/kg, iv treated on day 1 post tumor implant (reference value: 19.69 +/- 1.21 grams)", "format": "organism-based, BGC-823", "set-up": "dose 6 mg/kg, route intravenous", "details": "in vivo"}, "Mus musculus [23]": {"tested_on": "Mus musculus", "experiment": "Toxicity in human BGC823 cells xenografted nude mouse assessed as body weight changes at 30 mg/kg, iv treated 3 times on day 1, day 4 and day 7 post tumor implant (reference value: 20.79 +/- 1.29 grams)", "format": "organism-based, BGC-823", "set-up": "dose 30 mg/kg, route intravenous", "details": "in vivo", "in_short": "as §4"}, "HT-29": {"tested_on": "HT-29", "experiment": "Cytotoxicity against human HT-29 cells incubated for 48 hrs by MTT assay", "format": "functional, cell-based", "details": "HT-29, 48 h", "in_short": "as §2"}, "Mus musculus [24]": {"tested_on": "Mus musculus", "experiment": "Toxicity in human BGC823 cells xenografted nude mouse assessed as body weight changes at 6 mg/kg, iv treated 2 times on day 1 and day 4 post tumor implant (reference value: 20.58 +/- 1.35 grams)", "format": "organism-based, BGC-823", "set-up": "dose 6 mg/kg, route intravenous", "details": "in vivo", "in_short": "as §4"}}, "note": "The source made the active and inactive calls. The calls are words filed in the database; no cut-off is given here."}
{"compound": "CC(=O)O[C@H]1CC[C@]2(C)[C@H]3CC=C4[C@@H]5[C@@H](C)[C@H](C)CC[C@]5(C(=O)OCC(O)CO)CC[C@@]4(C)[C@]3(C)CC[C@H]2C1(C)C", "note": "(stereo partly specified)", "values": [{"measurement": "Activity", "setting": "BGC-823 [1]", "value": 4.5, "unit": "%"}, {"measurement": "Activity", "setting": "BGC-823 [2]", "value": 96.13, "unit": "%"}, {"measurement": "Activity", "setting": "BGC-823 [3]", "value": 7.91, "unit": "%"}, {"measurement": "IC50", "setting": "HepG2", "value": 27.5, "unit": "µM"}, {"measurement": "Activity", "setting": "BGC-823 [4]", "value": 29, "unit": "%"}, {"measurement": "Activity", "setting": "BGC-823 [5]", "value": 3.71, "unit": "%"}, {"measurement": "Activity", "setting": "BGC-823 [6]", "value": "Dose-dependent effect"}, {"measurement": "Activity", "setting": "BGC-823 [7]", "value": 53.1, "unit": "%"}, {"measurement": "Activity", "setting": "Mus musculus [8]", "value": 19.69, "unit": "g"}, {"measurement": "Activity", "setting": "Mus musculus [9]", "value": 19.26, "unit": "g"}, {"measurement": "Activity", "setting": "BGC-823 [10]", "value": "Active"}, {"measurement": "IC50", "setting": "[11]", "value": 155, "unit": "µM"}, {"measurement": "Activity", "setting": "BGC-823 [12]", "value": 0.1, "unit": "%"}, {"measurement": "Activity", "setting": "Mus musculus [13]", "value": 19.57, "unit": "g"}, {"measurement": "Activity", "setting": "BGC-823 [14]", "value": 2.3, "unit": "%"}, {"measurement": "Activity", "setting": "BGC-823 [15]", "value": "Dose-dependent effect"}, {"measurement": "Activity", "setting": "BGC-823 [16]", "value": 0.2, "unit": "%"}, {"measurement": "Activity", "setting": "BGC-823 [17]", "value": 6.5, "unit": "%"}, {"measurement": "Activity", "setting": "Mus musculus [18]", "value": 19.16, "unit": "g"}, {"measurement": "Activity", "setting": "BGC-823 [19]", "value": 37.6, "unit": "%"}, {"measurement": "Activity", "setting": "BGC-823 [20]", "value": 13.63, "unit": "%"}, {"measurement": "fold change (FC)", "setting": "BGC-823 [21]", "value": 2.54}, {"measurement": "Activity", "setting": "Mus musculus [22]", "value": 19.21, "unit": "g"}, {"measurement": "Activity", "setting": "Mus musculus [23]", "value": 19.29, "unit": "g"}, {"measurement": "IC50", "setting": "HT-29", "value": 18.4, "unit": "µM"}, {"measurement": "Activity", "setting": "Mus musculus [24]", "value": 20.66, "unit": "g"}]}
